Screening data from PubChem BioAssay.
Only some compounds are listed: those with a hit (about 2.1% of all), similar ones and a draw of the others.
EBI2 block – EBI2 (human) antagonism; inhibition, % at 5 µM; EBI2 beta-arrestin recruitment, luminescence, 7a,25-OHC stimulated; 0.81% of 360,000 active; in the data active means inhibition above about 38%;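 further: enzyme fragment complementation signal reports receptor beta-arrestin coupling in cells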
Target sequence (P32249 whole entry, looked up, the tested form may be a part): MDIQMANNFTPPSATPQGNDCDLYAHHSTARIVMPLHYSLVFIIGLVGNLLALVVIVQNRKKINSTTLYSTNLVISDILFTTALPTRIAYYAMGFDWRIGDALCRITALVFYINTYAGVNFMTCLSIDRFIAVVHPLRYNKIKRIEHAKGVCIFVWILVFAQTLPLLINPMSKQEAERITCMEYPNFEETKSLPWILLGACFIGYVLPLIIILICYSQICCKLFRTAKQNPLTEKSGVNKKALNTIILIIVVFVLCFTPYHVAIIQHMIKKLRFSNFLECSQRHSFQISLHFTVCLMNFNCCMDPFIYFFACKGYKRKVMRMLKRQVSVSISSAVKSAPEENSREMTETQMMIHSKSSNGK
CCR6 antag – CCR6 (human) receptor antagonism; P51684; AID 493098; CHO-K1 CCR6 PathHunter beta-arrestin, luminescence, CCL20-stimulated; inhibition, % at 20 µM; 0.49% of 340,000 active;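 active means compounds whose inhibition of the agonist-driven luminescence signal at 20 µM reaches about 50%, limit read from the data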;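 further: cells stimulated with CCL20 at 14 nM final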
CXCR6 inh – inhibitors of human CXCR6 receptor; 0.36% of 360,000 active; inhibition, % at 20 µM; O00574; CHO-K1 PathHunter CXCR6 beta-arrestin, luminescence; in the data active means inhibition above about 34%, passing the limit was not always enough;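 further: antagonist mode with CXCL16 agonist at 10 nM final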
Target sequence (O00574 whole entry, looked up): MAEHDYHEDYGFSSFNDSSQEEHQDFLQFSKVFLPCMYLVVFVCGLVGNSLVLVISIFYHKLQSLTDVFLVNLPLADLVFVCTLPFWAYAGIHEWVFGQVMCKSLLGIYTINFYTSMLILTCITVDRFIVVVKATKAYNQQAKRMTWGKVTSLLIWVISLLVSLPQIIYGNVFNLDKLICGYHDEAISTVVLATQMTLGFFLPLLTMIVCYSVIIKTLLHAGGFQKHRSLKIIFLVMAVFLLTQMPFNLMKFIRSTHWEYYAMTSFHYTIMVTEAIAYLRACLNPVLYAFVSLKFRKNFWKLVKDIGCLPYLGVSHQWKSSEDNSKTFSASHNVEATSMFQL
APJ antag – blocks the human apelin receptor APJ | P35414 | CHO-K1 APJ beta-arrestin complementation, luminescence | inhibition, % at 20 µM | 0.32% of 330,000 active | AID 2521;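 active means inhibition above about 40% at 20 µM, limit read from the data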;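 further: cells challenged with 10 nM apelin-13 agonist together with compound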
APJ ag – APJ receptor agonism; activation, % at 20 µM; CHO-K1 APJ PathHunter beta-arrestin, luminescence; 0% DMSO wells, 100% apelin; AID 2520; P35414; 0.11% of 330,000 active;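 active means activation more than six SD over the plate average, tested at 20 µM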
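Test system: CHO-K1 APJ beta-arrestin complementation cell line. Amount: cell density 1000 per well. Controls: DMSO negative, 10 nM Apelin-13 positive. Signal: luminescent beta-gal fragment complementation, chemiluminescent substrate. Read-out basis: agonist-driven arrestin binding to APJ. Timing: compound stimulation 90 min at 25 °C, detection 60 min.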
m5-HT2A agonist – agonists of mouse serotonin 5-HT2A receptor (HTR2A); CHO-K1 mHTR2A beta-arrestin complementation, luminescence; percent of 30 µM serotonin response; P35363; activation, % at 7.6 µM; 0.66% of 360,000 active; AID 624169;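 active means activation above a run cutoff, the mean activation of all tested compounds plus 3 SD, cut at about 14% in these data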
Of the large screens only hits and unclear results are named; the others gave an inactive call.

COc1cc(F)ccc1-c1csc(C(O)(c2ccccc2)C(F)(F)F)n1 (centres undefined)	none (no result: CCR6 antag, APJ antag, APJ ag)
O=C(COc1ccc(S(=O)(=O)N2CCCC2)cc1)NCC1CCCO1 (centres undefined)	none
CCCC(=O)NC1=C(Cl)C(=O)c2ccccc2C1=O	CCR6 antag 107, CXCR6 inh 99 (no result: APJ antag, APJ ag)
CSc1ccc(C(=S)N2CCN(C)CC2)cc1	none
Cc1ccc(OCCNC(=O)CNC(=O)c2ccc3c(c2)OCO3)cc1	none
COc1ccc(C(C[N+](=O)[O-])C2(c3ccc(OC)c(OC)c3)C(=O)c3ccccc3C2=O)cc1 (centres undefined)	CCR6 antag 59.1 (no result: APJ antag, APJ ag)
COc1ccc2cc3cc(C(=O)NCCN4CCN(c5ccccc5F)CC4)oc3nc2c1	none
O=C(CSC1=Nc2ccccc2C2CC=NN12)Nc1ccc2c(c1)OCO2 (centres undefined)	CCR6 antag 53.5 (no result: APJ antag, APJ ag)
O=C1N/C(=N\S(=O)(=O)c2ccccc2)S/C1=C\c1cc([N+](=O)[O-])ccc1O	none
O=C1/C(=C\c2cccc([N+](=O)[O-])c2O)SC(=S)N1Cc1ccccc1	CCR6 antag 64, CXCR6 inh 46 (no result: APJ antag, APJ ag)
O=C(Nc1ccc(/C=C/c2nc3ccccc3o2)cc1)c1ccc(F)cc1	none
Cc1cccc(COc2ccc(/C=N/NC(=O)c3nnn(-c4nonc4N)c3C)cc2)c1	none
CN(C)C(=S)N=Nc1[nH]c2ccccc2c1O	CCR6 antag 63 (no result: EBI2 block, CXCR6 inh, m5-HT2A agonist)
Cc1ccccc1S(=O)(=O)N1[C@@H](c2ccc(Br)cc2)C(C(=O)O)=CC[C@H]1c1ccc(Cl)cc1	m5-HT2A agonist 22
O=C(O)c1ccc(/C=C2/SC(=S)N(Cc3ccccc3)C2=O)cc1	none (no result: APJ antag, APJ ag)
O=C(Nc1cc(Cl)ccc1N1CCOCC1)c1ccc(Br)o1	none
C[C@H](CO)N1C[C@H](C)[C@@H](CN(C)C(=O)Nc2ccc(C(F)(F)F)cc2)Oc2c(NC(=O)Nc3ccc(C(F)(F)F)cc3)cccc2C1=O	EBI2 block 43, m5-HT2A agonist 15
COc1ccc(OC)c2sc(N(CCN(C)C)C(=O)/C=C/c3cccs3)nc12	none
C/C(=N/Nc1ccc([N+](=O)[O-])cc1)c1c[nH]c2ccccc12	CCR6 antag 70.4
CN(C)S(=O)(=O)c1ccc(C(=O)NNC(=O)C23CC4CC(CC(C4)C2)C3)cc1	none
CCOc1ccc(C(=O)NC(=S)Nc2ccc(N3CCCCC3)cc2)cc1[N+](=O)[O-]	none
O=[N+]([O-])c1ccc(N/N=C/c2cccc(O)c2O)c(S(=O)(=O)N2CCOCC2)c1	EBI2 block 41, CCR6 antag 72, CXCR6 inh 55, APJ antag 58
Cc1ccc2ccc(C(Nc3ccccc3)c3ccccc3)c(O)c2n1 (centres undefined)	none (no result: CCR6 antag, CXCR6 inh, APJ antag, APJ ag)
CC(=NNc1nc2ccccc2o1)c1ncccn1	EBI2 block 55 (no result: APJ antag, APJ ag)
O=C1Nc2ccccc2/C1=C\C(=O)c1ccccc1	EBI2 block 61
COc1ccccc1COCC(O)CN(Cc1ccco1)Cc1ccccc1O (centres undefined)	CCR6 antag 88
O=C1OC2(c3ccccc31)c1cc(I)c(O)c(I)c1Oc1c2cc(I)c(O)c1I	APJ antag 46 (no result: EBI2 block, CCR6 antag, CXCR6 inh, m5-HT2A agonist)
O=[N+]([O-])/C=C/c1cn(Cc2ccccc2)c2ccccc12	none
COc1ccc(/C=C/c2nc3ccccc3n2Cc2ccccc2OC)cc1	EBI2 block 54.7
COc1ccc(C[C@H]2c3cc(O)c(OC)cc3CC[N+]2(C)[O-])cc1O (some centres undefined)	CCR6 antag 59
Cc1cccc(N2CC(C(=O)Nc3ccc(N4CCOCC4)cc3)CC2=O)c1C (centres undefined)	none
CCOC(=O)CN1C(=O)S/C(=C/c2ccc(OC)c([N+](=O)[O-])c2)C1=O	none
Cc1ccnc(NC(=S)N2CCN(c3cccc(C(F)(F)F)c3)CC2)c1	CCR6 antag 51
CCC(C)C(=O)N1c2ccccc2C(=C2SC(C(=O)OC)=C(C(=O)OC)S2)C(=S)C1(C)C (centres undefined)	EBI2 block 51.6
CCC(C)N1C(=O)N(c2cccc(Cl)c2)C(C)(O)CC1(C)C (centres undefined)	none
O=C1C=CC(=O)N1c1ccc(-c2nc3ccccc3o2)cc1	CXCR6 inh 60 (no result: CCR6 antag, APJ antag, APJ ag)
Cn1c(=O)cc(OCC(=O)NCCCN2CCN(c3ccccc3F)CC2)c2ccccc21	m5-HT2A agonist 25
CCC1=NN(C(=O)c2cccc(Br)c2)C(O)(c2ccc(Br)cc2)C1 (centres undefined)	CCR6 antag 56
CC(=O)Nc1ccc(NC(=O)CSc2nnc(NC(=O)C3CC(=O)N(c4ccc(F)cc4)C3)s2)cc1 (centres undefined)	none
COc1ccccc1NC(=O)COc1ccc(/C=N/NC(=O)CSCc2ccc(Cl)cc2)cc1	APJ antag 64
Cc1c(Cl)cccc1N1C(=O)C(N2C(=O)c3cccc([N+](=O)[O-])c3C2=O)C1c1cccs1 (centres undefined)	EBI2 block 48
COc1ccccc1CNC(=O)COC(=O)Cc1c[nH]c2ccccc12	none
Cc1ccc(C)c(S(=O)(=O)NCCC(=O)N2CCCC(C(N)=O)C2)c1 (centres undefined)	none
CS(=O)(=O)c1nc(-c2ccc(Br)cc2)cc(-c2ccccc2)c1C#N	EBI2 block 81
O=C1/C(=C/c2ccc(O)c([N+](=O)[O-])c2)SC(=S)N1Cc1ccccc1	CCR6 antag 54, CXCR6 inh 44, APJ antag 50
Cc1ccc(Cl)c2c1=NC(=O)C=2c1[nH]c(=S)[nH]c1O	APJ antag 41.0
CC(=O)c1ccc(S(=O)(=O)N2CCCC(N(C)CCc3ccccn3)C2)cc1 (centres undefined)	none
CCOc1ccc(N2C(=O)CC(Sc3nnnn3-c3ccccc3)C2=O)cc1 (centres undefined)	CXCR6 inh 51.6 (no result: CCR6 antag, APJ antag, APJ ag)
CN(c1ccccc1)c1cc(=O)[nH]c(=O)[nH]1	none
CC(=O)N1CCN(C(=O)c2cc3c(s2)CCC(C)C3)CC1 (centres undefined)	none
COc1cc(/C=C2\SC(=O)N(Cc3ccc(F)cc3)C2=O)cc([N+](=O)[O-])c1O	CCR6 antag 50
CC1CN(C(=O)COC(=O)/C=C/c2ccc(C(F)(F)F)cc2)CC(C)O1 (centres undefined)	none
Cc1cccc(C)c1NC(=O)C1(N2C(=O)CC2c2ccccc2)CCCCC1 (centres undefined)	none
O=c1cc(-c2c(F)c(F)c(F)c(F)c2F)oc2c(F)c(F)c(F)c(F)c12	APJ antag 52 (no result: EBI2 block, CCR6 antag, CXCR6 inh, m5-HT2A agonist)
Cc1ccc(C(=O)COC(=O)CCC(=O)Nc2cccc(Cl)c2)cc1[N+](=O)[O-]	CCR6 antag 53
O=C1/C(=C/c2ccc([N+](=O)[O-])cc2)C=C(c2ccccc2)N1c1ccc(O)cc1	EBI2 block 61, CCR6 antag 54, CXCR6 inh 38
O=C(CCC(=O)OCC(=O)c1ccc([N+](=O)[O-])cc1)Nc1ccccc1Cl	none
O=C1Nc2ccc(Br)cc2/C1=C/C(=O)c1ccc2c(c1)OCO2	EBI2 block 84.6
O=C1C=C(c2c(O)ccc3ccccc23)c2ccccc2C1=O	CXCR6 inh 46.1, m5-HT2A agonist 14.9 (no result: APJ antag, APJ ag)
